This is an account of results in ChEMBL document CHEMBL1177860, “Design, synthesis, and pharmacological evaluation of the aqueous prodrugs of desmethyl anethole trithione with hepatoprotective activity” (Eur J Med Chem, 2010).

The nature of data set [1]: Aqueous solubility in water after 24 hrs by HPLC analysis. It counts as physicochemical. In short, it runs like this:
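Water (10 mL) added to the solid; sonicated 5 min, then stirred 24 h in a 25 °C water bath. Centrifuged at 10 000 rpm for 10 min, supernatant membrane-filtered and quantified by HPLC.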

Data set [2] is described as follows: Chemical stability in phosphate buffer solution at pH 1.10 to 12.02 at 37 degC up to 24 hrs by HPLC analysis. It counts as physicochemical. The settings on record: pH 1.1, 24 h. The method, boiled down: (§1)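 Phosphate buffers at pH 1.10, 4.02, 6.84, 9.14 and 12.02, held at 37 °C and at 60 °C. Remaining compound quantified by HPLC at 0, 1, 2, 4, 8, 16 and 24 h.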

The nature of data set [3]: Chemical stability in phosphate buffer solution at pH 1.10 to 6.84 at 60 degC up to 24 hrs by HPLC analysis. Type of data set: physicochemical. To be noted: pH 1.1, 24 h. The method, boiled down: as §1
In another data set the test system is Plasma. Kind of data set: Stability in mouse plasma up to 12 hrs by HPLC analysis. It counts as ADME, cell-free. In short, it runs like this:
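Aqueous compound solution (1.0 mL, 50 stock) added to 5 mL mouse plasma, kept at 37 ± 1 °C. 200 aliquots taken at 0, 1, 2, 4, 8 and 12 h, mixed with 400 acetonitrile for 5 min, centrifuged at 10 000 rpm for 5 min, and supernatant analysed by HPLC.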

The test system of data set [4] is Mus musculus. Kind of data set: Hepatoprotective activity in Kunming mouse assessed as reduction of CCL4-induced increase of serum ALT level at 1 mg/kg, ip administered 0.5 hrs before CCL4 challenge measured after 16 hrs. It counts as functional. The settings on record: route intraperitoneal. The method, boiled down: (§2)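 Adult male Kunming mice (20–22 g), fasted the day before, in groups of ten. Compound given ip at 1, 2 or 4 mg/kg, followed 0.5 h later by ip CCl₄ (5 mL/kg as 0.2% peanut oil solution). Controls: saline alone, and CCl₄ alone. Orbital blood taken at 16 h; serum assayed for ALT and AST. Mean ± S.D., compared with the CCl₄ group.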

Data set [5] has as its system Mus musculus. Kind of data set: Hepatoprotective activity in Kunming mouse assessed as reduction of CCL4-induced increase of serum AST level at 1 mg/kg, ip administered 0.5 hrs before CCL4 challenge measured after 16 hrs. It counts as functional. To be noted: route intraperitoneal. The method, boiled down:
as §2

In data set [6] the test system is Mus musculus. Kind of data set: Hepatoprotective activity in Kunming mouse assessed as reduction of CCL4-induced increase of serum ALT level at 2 mg/kg, ip administered 0.5 hrs before CCL4 challenge measured after 16 hrs. To be noted: route intraperitoneal. Type of data set: functional. The method, boiled down: as §2
For data set [7], the system named is Mus musculus. Kind of data set: Hepatoprotective activity in Kunming mouse assessed as reduction of CCL4-induced increase of serum AST level at 2 mg/kg, ip administered 0.5 hrs before CCL4 challenge measured after 16 hrs. Type of data set: functional. The settings on record: route intraperitoneal. In short, it runs like this: as §2
The subject of data set [8] is Mus musculus. The experiment in a line: Hepatoprotective activity in Kunming mouse assessed as reduction of CCL4-induced increase of serum ALT level at 4 mg/kg, ip administered 0.5 hrs before CCL4 challenge measured after 16 hrs. Type of data set: functional. To be noted: route intraperitoneal. In short, it runs like this:
as §2

Data set [9] has as its system Mus musculus. The experiment in a line: Hepatoprotective activity in Kunming mouse assessed as reduction of CCL4-induced increase of serum AST level at 4 mg/kg, ip administered 0.5 hrs before CCL4 challenge measured after 16 hrs. Type of data set: functional. The settings on record: route intraperitoneal. The method, boiled down: as §2
For data set [10], the system named is Mus musculus. The experiment in a line: In vivo metabolic stability in Kunming mouse assessed as 5-(4-hydroxyphenyl)-3H-1,2-dithiole-3-thione level in plasma at 10 mg/kg, ip measured up to 8 hrs by HPLC analysis. It counts as ADME, organism-based. Also noted: dose 10 mg/kg, route intraperitoneal. The method, boiled down:
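Male Kunming mice, ten groups of four, given 10.00 mg/kg ip. Orbital blood (0.5 mL) taken into heparinized tubes at 0.02–8 h. Plasma precipitated with 2 volumes acetonitrile, sonicated, centrifuged, and analysed by HPLC at 354 nm. Plasma calibration curve spans 0.05–31.11 with six points; QC at three levels.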

SMILES strings stand for the structures.

In data set [1], `CN(C)c1cc[n+](CCOc2ccc(-c3cc(=S)ss3)cc2)cc1.[Br-]` showed a solubility at 24 h of 2800 µg/mL. The Stability result (in [2]; in data set [3]; with Plasma) was “Stable” each time.
Regarding `CC[N+](CC)(CC)CCOc1ccc(-c2cc(=S)ss2)cc1.[Br-]`, the solubility at 24 h in data set [1] stood at 3500 µg/mL. Further, the Stability result (in [2]; in data set [3]; with Plasma) was “Stable” in each case.
Take `Oc1ccc(-c2cc(=S)ss2)cc1`: in data set [1], the solubility at 24 h is less than 130 µg/mL. Besides, the Stability entry (in [2]; in data set [3]; with Plasma) was “Stable” in each case.
In turn, `COc1ccc(-c2cc(=S)ss2)cc1` [ANETHOLTRITHION] displayed a solubility at 24 h in [1] of less than 10 µg/mL. Further, the Stability result (in [2]; in data set [3]; with Plasma) was “Stable” each time. Moreover, the Activity in the data set with Mus musculus [4] is recorded as 150.7 IU/L; in the data set with Mus musculus [5], 269.6 IU/L; in the data set on Mus musculus [6] it was 112.4 IU/L; in the data set with Mus musculus [7], 265.9 IU/L; with Mus musculus [8] it was 177.2 IU/L; with Mus musculus [9], 407.1 IU/L.
`Cl.S=c1cc(-c2ccc(OCCN3CCCCC3)cc2)ss1` yielded a solubility at 24 h in data set [1] of more than 20000 µg/mL. For the same molecule, the Stability result (in [2]; in data set [3]; with Plasma) was “Stable” in each case. For the same molecule, the Activity came to 169.3 IU/L in the data set on Mus musculus [4]; 920.6 IU/L in the data set on Mus musculus [5]; 259.6 IU/L in the data set with Mus musculus [6]; 416.8 IU/L in the data set with Mus musculus [7]; 382.9 IU/L in the data set with Mus musculus [8]; 423.9 IU/L with Mus musculus [9].
In turn, `Cl.S=c1cc(-c2ccc(OCCN3CCCC3)cc2)ss1` displayed a solubility at 24 h in data set [1] of more than 20000 µg/mL. In addition, the Stability entry (in data set [2]; in [3]; in the data set with Plasma) was “Stable” throughout. Also, the Activity in the data set with Mus musculus [4] turned out to be 416.6 IU/L; in the data set with Mus musculus [5] it was 501.2 IU/L; with Mus musculus [6], 535.9 IU/L; in the data set with Mus musculus [7] it was 582.9 IU/L; in the data set with Mus musculus [8], 561.5 IU/L; with Mus musculus [9], 607.8 IU/L.
`S=c1cc(-c2ccc(OCC[n+]3ccccc3)cc2)ss1.[Br-]` yielded a solubility at 24 h in data set [1] of 2300 µg/mL. Besides, the Stability result (in data set [2]; in data set [3]; in the data set with Plasma) was “Stable” throughout. Moreover, the Activity in the data set on Mus musculus [4] amounted to 426.1 IU/L; in the data set with Mus musculus [5] it was 559.2 IU/L; in the data set on Mus musculus [6], 630.1 IU/L; in the data set on Mus musculus [7] it was 617.8 IU/L; in the data set with Mus musculus [8], 685 IU/L; in the data set on Mus musculus [9], 784.3 IU/L.
`CN(C)CCOc1ccc(-c2cc(=S)ss2)cc1.Cl`: the solubility at 24 h in data set [1] was more than 20000 µg/mL. The Stability entry (in data set [2]; in data set [3]; in the data set with Plasma; with Mus musculus [10]) was “Stable” each time. The Activity came out at 216.5 IU/L in the data set with Mus musculus [4]; 310.9 IU/L in the data set with Mus musculus [5]; 109.7 IU/L with Mus musculus [6]; 215.7 IU/L in the data set with Mus musculus [7]; 171.6 IU/L in the data set on Mus musculus [8]; 284.1 IU/L in the data set with Mus musculus [9].
Molecule `Cl.S=c1cc(-c2ccc(OCCN3CCOCC3)cc2)ss1` yielded a solubility at 24 h in data set [1] of more than 20000 µg/mL. Further, the Stability entry (in data set [2]; in [3]; in the data set with Plasma) was “Stable” in each case. Also, the Activity with Mus musculus [4] was 595.4 IU/L; with Mus musculus [5], 851.7 IU/L; in the data set with Mus musculus [6] it was 468 IU/L; in the data set with Mus musculus [7], 552.5 IU/L; in the data set with Mus musculus [8] it was 457.7 IU/L; in the data set on Mus musculus [9], 824.9 IU/L.
